Laboratory results: ChEMBL document CHEMBL1142258, “Discovery of a series of aminopiperidines as novel iNOS inhibitors” (Bioorg Med Chem Lett, 2008)

Legend:
[1] = target: T1, Nitric oxide synthase, inducible (Homo sapiens, UniProt P35228); assay: Inhibition of cytokine-induced iNOS activity in human DLD1 cells after 24 hrs; format: cell-based, DLD-1
Outline: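 DLD-1 cells were seeded 3 days ahead, then given fresh medium with 20 ng/mL IFNγ, 4 ng/mL TNFα, 2 ng/mL IL1β and 1 mM L-arginine. Compound titrations in 50 mM Hepes pH 7.4 were added at eight concentrations for 24 h at 37 °C, 5% CO2. Nitrite was read with Griess reagent at 540 nm.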

[2] = organism: Homo sapiens; assay: Selectivity for human eNOS to human iNOS
Outline: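 Ratio of eNOS IC50 to iNOS IC50, both from [3H]arginine→[3H]citrulline conversion. iNOS was endogenous to DLD-1 cells; eNOS was human recombinant expressed in SF9 cells. Each used 10 nM [3H]arginine with NADP+/G6P/FAD/FMN/BH4 cofactors in 50 mM Hepes for 1 h at 37 °C. The eNOS reaction also had calmodulin, CaCl2 and glutathione. Citrulline was separated by cation exchange and counted. IC50s came from eight concentrations, as geometric means of ≥3 runs.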

[3] = target: T2, Nitric oxide synthase 3 (Homo sapiens, UniProt P29474); assay: Inhibition of human eNOS expressed in insect SF9 cells after 1 hr
T2 sequence (P29474 whole entry): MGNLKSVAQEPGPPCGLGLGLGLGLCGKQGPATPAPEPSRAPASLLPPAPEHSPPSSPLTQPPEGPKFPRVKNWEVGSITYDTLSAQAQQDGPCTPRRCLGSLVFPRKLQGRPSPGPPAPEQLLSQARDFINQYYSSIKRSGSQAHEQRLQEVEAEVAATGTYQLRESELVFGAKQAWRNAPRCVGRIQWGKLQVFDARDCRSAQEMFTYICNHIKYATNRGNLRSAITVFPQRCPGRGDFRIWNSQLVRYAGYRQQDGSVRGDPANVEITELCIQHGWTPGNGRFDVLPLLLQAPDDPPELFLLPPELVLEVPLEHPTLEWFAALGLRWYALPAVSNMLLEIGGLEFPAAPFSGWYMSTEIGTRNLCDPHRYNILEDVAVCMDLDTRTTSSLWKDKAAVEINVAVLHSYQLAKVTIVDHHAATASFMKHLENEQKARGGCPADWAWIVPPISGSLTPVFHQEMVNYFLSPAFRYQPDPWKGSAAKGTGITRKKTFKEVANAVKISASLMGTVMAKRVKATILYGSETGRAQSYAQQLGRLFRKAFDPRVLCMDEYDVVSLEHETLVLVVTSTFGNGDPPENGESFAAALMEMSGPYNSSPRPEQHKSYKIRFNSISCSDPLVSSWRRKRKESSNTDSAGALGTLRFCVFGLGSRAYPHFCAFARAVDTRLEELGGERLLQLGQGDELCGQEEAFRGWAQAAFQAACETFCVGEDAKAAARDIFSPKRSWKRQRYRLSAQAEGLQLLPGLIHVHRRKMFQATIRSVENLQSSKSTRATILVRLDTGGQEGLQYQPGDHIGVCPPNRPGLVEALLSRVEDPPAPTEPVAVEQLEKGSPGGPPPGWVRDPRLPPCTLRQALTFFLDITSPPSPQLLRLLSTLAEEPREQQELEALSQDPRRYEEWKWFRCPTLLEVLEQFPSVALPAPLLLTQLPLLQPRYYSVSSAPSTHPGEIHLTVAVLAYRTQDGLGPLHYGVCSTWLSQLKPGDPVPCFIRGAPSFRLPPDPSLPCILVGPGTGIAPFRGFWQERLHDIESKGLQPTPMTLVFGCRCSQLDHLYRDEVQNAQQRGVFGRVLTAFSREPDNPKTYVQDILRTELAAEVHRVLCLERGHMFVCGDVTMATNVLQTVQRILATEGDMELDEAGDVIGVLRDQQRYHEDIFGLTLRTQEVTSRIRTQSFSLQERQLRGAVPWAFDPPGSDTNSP
Outline: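 Human recombinant eNOS from SF9 cells, tested at eight concentrations. Conditions: 10 nM [3H]arginine with NADP+/G6P/G6PDH, MgCl2, FAD, FMN, BH4, plus 25 nM calmodulin, 0.5 mM CaCl2 and 3.5 mM glutathione, in 50 mM Hepes for 1 h at 37 °C. Citrulline was resin-separated and counted, with AMT background. IC50 from one-site fit, geometric mean of ≥3 runs.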

[4] = target: Nitric oxide synthase 1 (Homo sapiens, UniProt P29475); assay: Inhibition of human nNOS expressed in insect SF9 cells after 1 hr
Nitric oxide synthase 1, sequence (P29475 whole entry): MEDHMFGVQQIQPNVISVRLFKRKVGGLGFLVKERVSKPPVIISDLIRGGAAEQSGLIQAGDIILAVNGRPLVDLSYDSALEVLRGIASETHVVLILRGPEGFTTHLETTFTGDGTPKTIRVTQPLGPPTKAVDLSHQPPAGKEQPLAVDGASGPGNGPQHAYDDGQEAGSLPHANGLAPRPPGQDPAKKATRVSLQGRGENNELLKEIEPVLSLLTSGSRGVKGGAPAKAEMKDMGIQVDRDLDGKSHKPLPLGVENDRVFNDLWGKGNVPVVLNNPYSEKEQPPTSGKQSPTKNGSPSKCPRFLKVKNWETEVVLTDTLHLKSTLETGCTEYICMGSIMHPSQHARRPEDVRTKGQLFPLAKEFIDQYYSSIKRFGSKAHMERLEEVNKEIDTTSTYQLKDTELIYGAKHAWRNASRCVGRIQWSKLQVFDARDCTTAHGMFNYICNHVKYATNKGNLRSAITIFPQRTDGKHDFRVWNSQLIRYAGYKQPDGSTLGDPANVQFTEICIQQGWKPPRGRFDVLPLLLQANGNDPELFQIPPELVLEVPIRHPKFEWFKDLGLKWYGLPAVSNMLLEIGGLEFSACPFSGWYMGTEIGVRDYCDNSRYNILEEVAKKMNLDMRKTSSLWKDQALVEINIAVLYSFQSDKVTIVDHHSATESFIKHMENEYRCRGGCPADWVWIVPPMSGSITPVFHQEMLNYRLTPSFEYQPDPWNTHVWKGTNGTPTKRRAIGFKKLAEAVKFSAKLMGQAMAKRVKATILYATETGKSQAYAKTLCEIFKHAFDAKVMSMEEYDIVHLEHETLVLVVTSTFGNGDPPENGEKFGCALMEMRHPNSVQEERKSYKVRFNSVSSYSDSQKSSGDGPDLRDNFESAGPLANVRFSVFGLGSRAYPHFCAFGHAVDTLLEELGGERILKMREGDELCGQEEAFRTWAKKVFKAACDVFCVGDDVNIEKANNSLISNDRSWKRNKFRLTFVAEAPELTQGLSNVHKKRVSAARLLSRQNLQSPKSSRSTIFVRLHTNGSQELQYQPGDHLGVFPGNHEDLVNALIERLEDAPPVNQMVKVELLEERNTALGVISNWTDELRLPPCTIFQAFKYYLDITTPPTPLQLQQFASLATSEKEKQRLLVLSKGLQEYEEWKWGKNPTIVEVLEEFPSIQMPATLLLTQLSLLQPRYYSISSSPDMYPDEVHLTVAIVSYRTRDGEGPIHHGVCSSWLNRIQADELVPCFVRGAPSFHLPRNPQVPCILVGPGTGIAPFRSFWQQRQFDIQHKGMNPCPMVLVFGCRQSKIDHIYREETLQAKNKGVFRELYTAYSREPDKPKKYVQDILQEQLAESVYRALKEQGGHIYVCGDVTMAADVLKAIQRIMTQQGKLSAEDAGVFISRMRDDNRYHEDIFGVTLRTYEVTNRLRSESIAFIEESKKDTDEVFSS

[5] = target: T1, Nitric oxide synthase, inducible; assay: Inhibition of human iNOS expressed in human DLD1 cells after 1 hr; format: cell-based, DLD-1
Outline: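 Human iNOS endogenously expressed in DLD-1 cells, eight compound concentrations. Incubated 1 h at 37 °C in 50 mM Hepes with 10 nM [3H]arginine, [14C]citrulline internal standard, β-NADP+, G6P, MgCl2, G6P dehydrogenase, FAD, FMN and BH4. [3H]citrulline was separated on cation-exchange resin and counted; AMT defined background.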

[6] = target: T1, Nitric oxide synthase, inducible; assay: Inhibition of cytokine-induced iNOS activity in human DLD1 cells at 10 uM after 24 hrs; format: cell-based; conditions: DLD-1
[7] = target: T3, Nitric oxide synthase 3 (Homo sapiens) (UniProt P29474); assay: Inhibition of human eNOS expressed in insect SF9 cells at 10 uM after 1 hr
T3 sequence (whole entry): T2 sequence (P29474 whole entry)

T1 sequence (P35228 whole entry): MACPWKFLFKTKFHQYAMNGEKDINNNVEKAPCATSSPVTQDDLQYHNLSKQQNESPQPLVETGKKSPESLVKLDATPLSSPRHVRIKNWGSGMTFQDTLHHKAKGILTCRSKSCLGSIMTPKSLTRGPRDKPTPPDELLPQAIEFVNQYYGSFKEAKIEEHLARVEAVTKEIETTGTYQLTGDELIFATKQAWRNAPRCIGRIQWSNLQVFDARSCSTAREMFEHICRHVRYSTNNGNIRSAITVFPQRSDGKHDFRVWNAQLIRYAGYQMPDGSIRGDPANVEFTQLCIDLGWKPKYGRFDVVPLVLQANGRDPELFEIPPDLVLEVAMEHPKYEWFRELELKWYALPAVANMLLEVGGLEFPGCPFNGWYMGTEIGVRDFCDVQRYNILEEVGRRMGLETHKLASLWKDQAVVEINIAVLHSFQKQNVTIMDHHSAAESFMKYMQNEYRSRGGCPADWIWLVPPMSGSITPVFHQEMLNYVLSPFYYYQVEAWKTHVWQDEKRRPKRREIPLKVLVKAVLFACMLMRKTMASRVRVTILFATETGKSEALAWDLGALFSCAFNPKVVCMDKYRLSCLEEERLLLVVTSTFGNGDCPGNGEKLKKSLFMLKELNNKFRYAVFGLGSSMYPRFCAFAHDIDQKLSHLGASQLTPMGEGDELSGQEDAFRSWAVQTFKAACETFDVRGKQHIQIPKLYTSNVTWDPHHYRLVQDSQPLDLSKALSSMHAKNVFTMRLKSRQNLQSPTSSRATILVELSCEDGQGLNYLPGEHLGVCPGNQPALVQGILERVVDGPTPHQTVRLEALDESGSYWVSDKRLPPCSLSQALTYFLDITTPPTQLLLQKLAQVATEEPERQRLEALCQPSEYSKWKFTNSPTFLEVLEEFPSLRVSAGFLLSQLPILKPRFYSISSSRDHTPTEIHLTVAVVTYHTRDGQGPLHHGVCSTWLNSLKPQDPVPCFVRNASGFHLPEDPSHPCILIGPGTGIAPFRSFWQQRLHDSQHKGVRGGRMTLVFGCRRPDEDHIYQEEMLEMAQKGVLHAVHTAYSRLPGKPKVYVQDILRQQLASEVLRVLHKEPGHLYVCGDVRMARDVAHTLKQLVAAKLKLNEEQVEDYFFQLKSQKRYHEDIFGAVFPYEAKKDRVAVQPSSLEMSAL

| Structure (SMILES) | IC50 [1] [nM] | Ratio IC50 [2] | IC50 [3] [nM] | IC50 [4] [nM] | IC50 [5] [nM] | inhibition [6] [%] | inhibition [7] [%] |
| --- | --- | --- | --- | --- | --- | --- | --- |
| CC(=N)NCCCC[C@H](N)C(=O)O [L-NIL] | 31000 | 9 | 2500 | 6000 | 280 | – | – |
| CN(Cc1cc(Cl)ccc1C#N)C1CCCNCC1 (stereo not given) | – | 7 | 4400 | 1200 | 660 | 31 | – |
| COc1ccc(C#N)c(CN(C)C2CCN(C)CC2)c1 | – | – | – | – | 5100 | < 15 | – |
| CN(Cc1cc(Cl)ccc1C#N)C1CCN(CCc2ccccc2)CC1 | 3300 | 1 | 220 | 150 | 300 | – | – |
| CCCN1CCC(N(C)Cc2cc(Cl)ccc2C#N)CC1 | 4400 | 2 | 1100 | 810 | 670 | – | – |
| CC(C)N(Cc1cc(Cl)ccc1C#N)C1CCNCC1 | 380 | 18 | 570 | 190 | 32 | – | – |
| CC(C)CN(Cc1cc(Cl)ccc1C#N)C1CCNCC1 | 570 | > 25 | – | 1900 | 390 | – | 20 |
| CC(C)CN(Cc1cc(Cl)ccc1C#N)[C@@H]1CCCN(C)C1 | 660 | > 15 | – | 4900 | 470 | – | 0 |
| CN1CCC(N(C)Cc2cc(Cl)ccc2Br)CC1 | – | 2 | 820 | 590 | 420 | 51 | – |
| CN(Cc1cc(Cl)ccc1C#N)C1CCCNC1 (stereo not given) | 4400 | 5 | 983 | 190 | 180 | – | – |
| CC(C)CN(Cc1cc(Cl)ccc1C#N)[C@H]1CCCN(C)C1 | 320 | > 50 | – | 6500 | 720 | – | 0 |
| CC(C)CN(Cc1cc(Cl)ccc1C#N)C1CCCNC1 (stereo not given) | 1200 | > 15 | – | 2500 | 290 | – | 15 |
| CN1CCC(N(C)Cc2cc(Cl)ccc2[N+](=O)[O-])CC1 | 1100 | 2 | 180 | 80 | 90 | – | – |
| CN(Cc1cc(Cl)ccc1C#N)C1CCN(Cc2ccccc2)CC1 | 3500 | 16 | 4300 | 1800 | 270 | – | – |
| CN(Cc1cc(Cl)ccc1C#N)C1CCN(CC2CC2)CC1 | 3500 | 3 | 860 | 530 | 250 | – | – |
| N#Cc1ccc(Cl)cc1CN(CC1CC1)C1CCNCC1 | 1400 | 13 | 2100 | 748 | 160 | – | – |
| CN1CCC(N(C)Cc2cc(Cl)ccc2C(F)(F)F)CC1 | – | 2 | 1400 | 780 | 700 | 48 | – |
| CC(C)CN1CCC(N(C)Cc2cc(Cl)ccc2C#N)CC1 | 3200 | 1 | 540 | 600 | 400 | – | – |
| CN1CCC(N(C)Cc2cc(Cl)ccc2C#N)CC1 | 3700 | 3 | 770 | 540 | 290 | – | – |
| CCCCN1CCC(N(C)Cc2cc(Cl)ccc2C#N)CC1 | 3800 | 2 | 680 | 420 | 340 | – | – |
| CN1CCC(N(C)Cc2cc(Br)ccc2C#N)CC1 | 3700 | 4 | 810 | 530 | 210 | – | – |
| CC(C)CN(Cc1cc(Cl)ccc1C#N)[C@H]1CCCNC1 | 570 | > 25 | – | 5300 | 330 | – | 0 |
| CCN1CCC(N(C)Cc2cc(Cl)ccc2C#N)CC1 | 4500 | 1 | 450 | 370 | 370 | – | – |
| CC(C)CN(Cc1cc(Cl)ccc1C#N)[C@@H]1CCCNC1 | 1500 | > 25 | – | 1200 | 260 | – | 23 |
| CCCN(Cc1cc(Cl)ccc1C#N)C1CCNCC1 | 280 | 13 | 1700 | 140 | 130 | – | – |
| CCN(Cc1cc(Cl)ccc1C#N)C1CCNCC1 | 580 | 10 | 1000 | 360 | 100 | – | – |
| N#Cc1ccc(C(=O)N2CCC3(CC2)N=C(N)c2c(F)ccc(F)c2N3)cn1 | – | – | – | – | – | – | < 15 |
| CCCCN(Cc1cc(Cl)ccc1C#N)C1CCNCC1 | 5000 | – | – | – | 570 | – | – |
| CN(Cc1cc(Cl)ccc1C#N)C1CCNCC1 | 5900 | 3 | 1100 | 350 | 330 | – | – |
